Rows were chosen to be rich in hits. Some 5.1% of all compounds tested hit in one or more screens of this group.
STAT3 inh = inhibitors of IL-6 induced STAT3 signaling; U3A cells, IL-6 STAT3-luciferase reporter, luminescence; host cell line lacks STAT1; inhibition, % at 5.5 µM; 0.89% of 190,000 active;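 active = inhibition above the mean inhibition across all screened compounds plus 3 SD, cut at about 44% in these data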;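 also: 0% = DMSO only wells and 100% = 100 µM nifuroxazide control wells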
STAT1 inh = inhibitors of IFN-gamma induced STAT1 signaling; NIH 3T3 STAT1-luciferase reporter, luminescence; inhibition, % at 5.5 µM; 0.35% of 200,000 active; AID 920;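 active = inhibition above a set limit, the mean inhibition across all tested compounds plus 3 SD, cut at about 34% in these data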;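 also: 0% = IFN-gamma with DMSO and 100% = IFN-gamma with 300 µM nifuroxazide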
APP 5'UTR act = activates APP 5'UTR luciferase reporter; SH-SY5Y APP 5'UTR luciferase reporter, luminescence; zero percent = DMSO vehicle wells; activation, % at 2 µM; 1% of 190,000 active; AID 1276;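 active = activation above a set limit, based on mean plus 3 SD of controls, cut at about 140% in these data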
STAT3 activator = increases IL-6 driven STAT3 reporter signal. U3A cells, IL-6 STAT3-luciferase reporter, luminescence; 100% = signal with IL-6 EC80 alone. activation (% of control), % at 5.6 µM. 0.91% of 190,000 active;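 active = activation above the screen-wide mean of compound activation plus 3 SD, cut at about 130% in these data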;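 also: 0% = background luminescence of wells with medium and substrate only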
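Material: STAT3-luciferase reporter U3A cells. Controls: IL-6-treated wells, 100% activation. Read-out: % activation versus median of IL-6-stimulated wells. Probe or stimulus: IL-6 stimulus at 33 ng/mL final. Timing: compound 1 h, then IL-6 6 h at 37 °C. Signal: reporter luminescence signal.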
STAT1 activator = STAT1 signaling activation. NIH 3T3 STAT1-luciferase reporter, IFN-gamma, luminescence; 100% = IFN-gamma alone, no compound. 2.6% of 200,000 active. AID 932. activation (% of control), % at 5.5 µM;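 active = activation above the screen-wide mean activation plus 3 SD, cut at about 130% in these data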;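 also: raw ratio to IFN-gamma control signal so 100% means no change and 0% no light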
NF-kB neuron act = compounds increasing NF-kB expression in human neuronal cells. NF-kB reporter expression; stronger effect = higher value. fold change at 12.5 µM. 1.6% of 190,000 active. AID 1239; in the data active = fold change above about 3.3
Numbers without * were called inactive; / = no result shown.

SMILES | STAT3 inh | STAT1 inh | APP 5'UTR act | STAT3 activator | STAT1 activator | NF-kB neuron act
C=CCc1ccc(OCCn2cccc2C=O)c(OC)c1 | 13 | -53 | 40 | 98 | 147* | 1.7
COc1ccc2oc(=O)c(-c3nc4ccccc4o3)cc2c1 | 0 | -11 | 134 | 100 | 110 | /
Cc1csc(NC(=O)c2ccc(N3CCCC3=O)cc2)n1 | 89* | 65* | 47 | 25 | 39 | 1.4
COc1ccc(-c2cn3cc(Cl)ccc3n2)cc1OC | -32 | -30 | 65 | 132 | 127 | 2
CC1=CC(=O)C=C(C)C1=NOS(=O)(=O)c1ccccc1 | -2 | 9 | -80 | 103 | 91 | 4*
Clc1ccc(COn2nnc3ccccc32)c(Cl)c1 | 20 | -49 | 153* | 85 | 146* | 2.4
COC(=O)c1c(NC(=O)c2cccnc2Cl)sc(C(=O)N(C)C)c1C | 15 | 7 | -18 | 90 | 94 | 0.66
Cc1nc2cc(NC(=O)Nc3ccc(N4CCOCC4)cc3)ccc2n1C | 16 | -3 | 8 | 91 | 103 | 0.94
CCOc1ccc2nc(NC(=O)c3cnccn3)sc2c1 | 18 | -42 | 38 | 86 | 138* | 3.3
Cc1cc(C=C2C(=O)c3ccccc3C2=O)c(C)n1-c1cccc(C(=O)O)c1 | 10 | -7 | 40 | 99 | 107 | 0.71
CCN1C(=C(C#N)C#N)C=Cc2cc(C)ccc21 | 17 | -11 | 11 | 95 | 110 | 1.3
Clc1ccc(-c2cc(COc3ccccc3)on2)cc1 | 11 | -35 | 42 | 93 | 132* | 1.9
O=C(c1ccc(-c2ccc(Cl)cc2Cl)o1)N1CCOCC1 | 4 | -42 | 80 | 101 | 138* | 3
CCCn1cnc2cc(NC(=O)c3cccs3)ccc21 | -5 | -45 | 97 | 109 | 138* | /
Cc1cccc2nc(CSc3nnc4ccccn34)cn12 | -8 | -40 | 94 | 107 | 137* | 2.7
Cc1ccc(C(=O)C2CCN(CC(=O)Nc3nc(C)cs3)CC2)cc1 | 10 | 3 | 15 | 98 | 97 | 1.6
O=C(Nc1ccc2ccccc2c1)c1cnccn1 | 40 | -13 | 157* | 70 | 112 | 6.5*
Cc1cccc(OCC(=O)N2CCC(c3ccccc3)C2)c1 (stereo unspecified) | -1 | -22 | 131 | 103 | 121 | 2.2
CC1Oc2ccccc2OC1(O)c1ccc2ccccc2n1 (stereo unspecified) | 13 | 3 | 10 | 89 | 97 | 0.81
COc1ccc(NC(=O)N2CCc3ccccc32)cc1 | 43 | -18 | 176* | 64 | 124 | 10*
COc1cccc(N=c2oc3ccccc3cc2-c2nc3ccccc3[nH]2)c1 | -47 | -51 | 132 | 143* | 147* | 3.5*
Cc1noc(C(=O)Nc2ccc3c(c2)OCO3)c1Cl | -5 | -29 | 43 | 109 | 126 | 2.5
Cc1ccc(NC(=O)COC(=O)c2ccco2)cc1 | 2 | -5 | 15 | 101 | 103 | 1.1
CCCc1cc2c(=O)c(-c3ccccn3)c(C)oc2cc1O | -12 | 3 | 30 | 116 | 96 | 1.2
C(=N\Nc1nc2ccccc2[nH]1)/c1ccncc1 | -3 | -30 | 10 | 107 | 128 | 1.1
SMILES | STAT3 inh | STAT1 inh | APP 5'UTR act | STAT3 activator | STAT1 activator | NF-kB neuron act
Cc1cc(C)nc(Oc2ccc(Br)cc2Br)n1 | 6 | -47 | 23 | 99 | 142* | 0.86
COc1ccc(Nc2nc(-c3cccc([N+](=O)[O-])c3)nc3ccccc23)cc1 | 1 | -5 | -15 | 99 | 104 | 0.86
Nc1c(-c2ccccc2)cnn1-c1ccc(C(=O)O)cc1 | -2 | -36 | 138* | 102 | 133* | 5.7*
COc1ccc(/C(N)=N/OC(=O)COc2ccccc2Cl)cc1 | 9 | -22 | 12 | 96 | 120 | 1.9
Cc1ccc(NC(=O)COC(=O)CC2CCCC2)cc1Cl | 4 | 4 | -9 | 100 | 96 | 0.93
CC1(C)Cc2nc3sc4c(=O)[nH]cnc4c3cc2CS1 | -15 | -12 | -4 | 114 | 111 | 1.5
